Source: ChEMBL document CHEMBL1123218, “Synthesis and inhibitory activity on carbonic anhydrase of some new sulpiride analogues studied by means of a new method” (J Med Chem, 1986)
Activity calls are given as the source filed them. No cut-off for these calls is given here.

How the values were obtained:
Type in all cases: protein assay
[1] = target: T1, Carbonic anhydrase (Bos taurus) (UniProt P00921+Q95323+P18915+Q3SZX4); assay: Evaluated for the inhibition of carbonic anhydrase enzyme at 0.2 g/L concentration
Procedure, shortened: (§1)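 Potentiometric CO2-evolution assay tracked with a pCO2 electrode, 25 ± 0.1 °C, constant stirring, pH 7.0 (0.1 M phosphate buffer), 60 min. NaHCO3 aliquots (0.1 and 5.0 mL) were added to 30 mL buffer at min 2 and 14. CA solution (1.0 mL) was added just before the second bicarbonate addition. Inhibitor was present in the buffer from the assay start.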

[2] = target: T1, Carbonic anhydrase (Bos taurus); assay: Compound was evaluated for the inhibition of carbonic anhydrase enzyme at 1.5 g/L concentration; a=No inhibition detected; procedure, shortened: as §1
[3] = target: T1, Carbonic anhydrase (Bos taurus); assay: Compound was evaluated for the inhibition of carbonic anhydrase enzyme at 2.0 g/L concentration; a=No inhibition detected; procedure, shortened: as §1
[4] = target: T1, Carbonic anhydrase (Bos taurus); assay: Compound was evaluated for the inhibition of carbonic anhydrase enzyme at 0.5 g/L concentration; a=No inhibition detected; procedure, shortened: as §1
[5] = target: T1, Carbonic anhydrase (Bos taurus); assay: Compound was evaluated for the inhibition of carbonic anhydrase enzyme at 1.0 g/L concentration; a=No inhibition detected; procedure, shortened: as §1
[6] = target: T1, Carbonic anhydrase (Bos taurus); assay: Compound was evaluated for the inhibition of carbonic anhydrase enzyme at 0.2 g/L concentration; a=No inhibition detected; procedure, shortened: as §1

| inhibition [1] [%] | Compound | further results |
| --- | --- | --- |
| 36.4 | C=CCN1CCN(C(=O)c2cc(S(N)(=O)=O)ccc2OC)CC1 | – |
| 37.9 | COc1ccc(S(N)(=O)=O)cc1CN1CCN(Cc2ccccc2)CC1 | – |
| 63.6 | COc1ccc(CN2CCN(C(=O)c3cc(S(N)(=O)=O)ccc3OC)CC2)cc1 | – |
| 68.9 | NS(=O)(=O)c1nc(C(=O)N2CCN(Cc3ccccc3)CC2)c[nH]1 | – |
| 46.2 | CCC(C)CN1CCN(C(=O)c2cc(S(N)(=O)=O)ccc2OC)CC1 (stereo not given) | – |
| 61.4 | COc1ccc(S(N)(=O)=O)cc1C(=O)N1CCN(Cc2cc(OC)c(OC)c(OC)c2)CC1 | – |
| 58.3 | COc1ccc(S(N)(=O)=O)cc1C(=O)N1CCN(Cc2ccccc2)CC1 | – |
| 70.5 | COc1ccc(S(N)(=O)=O)cc1C(=O)N1CCN(Cc2ccc(S(N)(=O)=O)cc2)CC1 | – |
| 54.6 | COc1ccc(S(N)(=O)=O)cc1C(=O)N1CCN(CC(=O)NC(C)C)CC1 | – |
| 66.7 | COc1cccc(CN2CCN(C(=O)c3cc(S(N)(=O)=O)ccc3OC)CC2)c1 | – |
| 36.4 | COc1ccc(S(N)(=O)=O)cc1C(=O)N1CCN(CC(C)C)CC1 | – |

Second part, the molecule before the results:

| Compound | inhibition [1] [%] | further results |
| --- | --- | --- |
| CC[C@H](C)COc1ccc(S(N)(=O)=O)cc1C(=O)NC[C@H]1CCCN1CC | 41.7 | – |
| COc1ccc(S(N)(=O)=O)cc1C(=O)N1CCN2CCCC2C1 (stereo not given) | 46.2 | – |
| CCN1CCCC1CN(C)C(=O)c1cc(S(N)(=O)=O)ccc1OC (stereo not given) | 39.4 | – |
| COc1ccc(S(N)(=O)=O)cc1C(=O)NCCN1CCCCC1 | 39.4 | – |
| COc1ccc(S(N)(=O)=O)cc1C(=O)N1CCN(CC(=O)N2CCCC2)CC1 | 45.5 | – |
| CCN1CCCC1CNC(=O)c1cc(S(=O)(=O)CC)ccc1OC (stereo not given) | – | inhibition [2]: inactive; inhibition [3]: inactive; inhibition [4]: inactive; inhibition [5]: inactive; inhibition [6]: inactive |
| COc1ccc(S(N)(=O)=O)cc1C(=O)N1CCN(CC2CCCCC2)CC1 | 51.5 | – |
| CCN1CCC[C@H]1CNC(=O)c1c(OC)c(Br)cc(Br)c1OC | – | inhibition [2]: No inhibition; inhibition [3]: No inhibition; inhibition [4]: No inhibition; inhibition [5]: No inhibition; inhibition [6]: No inhibition |
| CC[C@H](C)COc1ccc(S(N)(=O)=O)cc1C(=O)NC[C@@H]1CCCN1CC | 42.4 | – |
| COc1ccc(S(N)(=O)=O)cc1C(=O)N1CCNCC1 | 30.3 | – |
| COc1ccc(S(N)(=O)=O)cc1C(=O)NCCCN1CCOCC1 | 45.5 | – |
